Source: ChEMBL document CHEMBL4049418, “6-OH-Phenanthroquinolizidine Alkaloid and Its Derivatives Exert Potent Anticancer Activity by Delaying S Phase Progression” (J Med Chem, 2017)

Key:
Bel-7402 = experiment: Inhibition of DNA synthesis in human Bel7402 cells assessed as BrdU incorporation at 10 nM preincubated for 1 hr followed by BrdU addition for 30 mins by FITC/propidium iodide staining based flow cytometry (reference value: 35.5%); assay type: functional; set-up: scale not given: the % may be the effect or the level left
In short: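 BEL-7402 cells (3 × 10⁵ per well) exposed to compounds 1 h, then labeled with 10 μM BrdU for 30 min; trypsinized, fixed in 70% ethanol at −20 °C ≥1 h, 2 N HCl 20 min, neutralized with 0.1 M borate, stained with anti-BrdU-FITC plus PI 30 min; BrdU-positive cells quantified by flow cytometry; three independent experiments, mean + SD.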

[1] = Growth inhibition of human KB-MDR cells after 8 days by methylene blue-staining based spectrophotometry; assay type: functional; conditions: 192 h

Row | Structure (SMILES) | Activity (Bel-7402) | GI50 [1]
1 | COc1cc2c3c(c4ccc(O)cc4c2cc1OC)CN1CCCC[C@@H]1C3 | 5.07% | –
2 | COc1cc2c3c(c4cc(OC)c(OC)cc4c2cc1OC)[C@H](O)[C@@H]1CCCN1C3 | – | 30 nM
